Source: ChEMBL document CHEMBL1136105, “1,7- and 2,7-naphthyridine derivatives as potent and highly specific PDE5 inhibitors” (Bioorg Med Chem Lett, 2003)

Tests used:
[1] = target: Phosphodiesterase 6; experiment: Inhibitory activity against Phosphodiesterase 6 isolated from bovine retina; assay type: protein assay
[2] = target: T1, cGMP-dependent 3',5'-cyclic phosphodiesterase (Bos taurus, UniProt P14099); experiment: Inhibitory activity against phosphodiesterase-2 (PDE2) isolated from bovine adrenal gland; assay type: tissue-based
T1 sequence (P14099 whole entry): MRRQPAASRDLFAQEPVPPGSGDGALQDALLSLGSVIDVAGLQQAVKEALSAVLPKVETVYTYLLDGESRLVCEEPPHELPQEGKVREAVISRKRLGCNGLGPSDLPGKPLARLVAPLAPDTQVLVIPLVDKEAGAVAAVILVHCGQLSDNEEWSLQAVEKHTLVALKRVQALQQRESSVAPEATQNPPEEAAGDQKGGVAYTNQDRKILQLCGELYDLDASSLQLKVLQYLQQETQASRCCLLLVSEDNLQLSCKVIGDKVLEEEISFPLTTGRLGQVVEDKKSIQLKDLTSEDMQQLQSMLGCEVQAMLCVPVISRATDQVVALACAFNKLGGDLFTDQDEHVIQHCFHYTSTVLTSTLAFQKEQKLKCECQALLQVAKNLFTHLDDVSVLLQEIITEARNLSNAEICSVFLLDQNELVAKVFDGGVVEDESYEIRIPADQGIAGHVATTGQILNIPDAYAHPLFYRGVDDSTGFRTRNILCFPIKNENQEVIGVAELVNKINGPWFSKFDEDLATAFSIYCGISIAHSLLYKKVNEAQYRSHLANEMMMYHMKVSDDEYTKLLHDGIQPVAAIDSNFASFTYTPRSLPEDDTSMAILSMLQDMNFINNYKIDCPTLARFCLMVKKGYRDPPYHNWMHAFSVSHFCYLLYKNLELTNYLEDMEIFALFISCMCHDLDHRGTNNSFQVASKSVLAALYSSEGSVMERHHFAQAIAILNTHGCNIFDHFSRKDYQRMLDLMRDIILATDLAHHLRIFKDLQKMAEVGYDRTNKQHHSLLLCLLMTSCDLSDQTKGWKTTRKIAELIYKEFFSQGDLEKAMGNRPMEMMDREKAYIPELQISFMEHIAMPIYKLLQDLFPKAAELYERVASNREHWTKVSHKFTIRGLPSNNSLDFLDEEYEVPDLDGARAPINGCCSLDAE
In short: (§1)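 Enzyme IC50 taken from a logarithmic concentration–inhibition curve of at least four points; each value is the mean of at least two duplicate experiments.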

[3] = target: Phosphodiesterase 1 (Homo sapiens, UniProt P54750+Q01064+Q14123); experiment: Inhibitory activity against phosphodiesterase-1 (PDE1) isolated from canine lung; assay type: protein assay, Canis lupus familiaris; details: target entry is the homologue from another species; in short: as §1
[4] = organism: Oryctolagus cuniculus; experiment: Relaxant effect on rabbit corpus cavernosum; assay type: functional
[5] = target: cGMP-specific 3',5'-cyclic phosphodiesterase (Canis lupus familiaris, UniProt O77746); experiment: Inhibitory activity against phosphodiesterase 5 (PDE5) isolated from canine lung; in short: as §1
[6] = target: Phosphodiesterase 4 (Homo sapiens, UniProt P27815+Q08499+Q07343+Q08493); experiment: Inhibitory activity against phosphodiesterase 4 (PDE4) isolated from canine lung; assay type: protein assay, Canis lupus familiaris; details: target entry is the homologue from another species; in short: as §1
[7] = target: Phosphodiesterase 3 (Homo sapiens, UniProt Q14432+Q13370); experiment: Inhibitory activity against phosphodiesterase-3 (PDE3) isolated from canine heart; assay type: protein assay, Canis lupus familiaris; details: target entry is the homologue from another species; in short: as §1

| SMILES | IC50 [1] [nM] | IC50 [2] [nM] | IC50 [3] [nM] | EC30 [4] [nM] | IC50 [5] [nM] | IC50 [6] [nM] | IC50 [7] [nM] |
| --- | --- | --- | --- | --- | --- | --- | --- |
| COC(=O)c1c(-c2cc(OC)c(OC)c(OC)c2)c2ccc(OCc3ccccn3)cc2c(=O)n1-c1ccc(N)cc1.O=S(=O)(O)O | 28 | 9700 | 3000 | 7.9 |  |  |  |
| COC(=O)c1c(-c2cc(OC)c(OC)c(OC)c2)c2ccnc(OCc3ccccn3)c2c(=O)n1Cc1ccnc(C)c1 | 4.4 |  | 25000 |  | 0.31 |  |  |
| COC(=O)c1c(-c2cc(OC)c(OC)c(OC)c2)c2ccc(OCc3ccccn3)nc2c(=O)n1Cc1ccccn1.Cl | 230 |  | 20000 |  | 11 |  |  |
| COC(=O)c1c(-c2cc(OC)c(OC)c(OC)c2)c2ccnc(NCCO)c2c(=O)n1Cc1ccnc(C)c1.Cl | 280 | 78000 | 19000 | 14 | 2.6 | 450 | 5300 |
| COC(=O)c1c(-c2cc(OC)c(OC)c(OC)c2)c2ccc(OCc3cnccn3)nc2c(=O)n1Cc1ccnc(C)c1.Cl | 7.7 |  | 22000 |  | 0.29 |  |  |
| COC(=O)c1c(-c2cc(OC)c(OC)c(OC)c2)c2ccc(NCc3ccccn3)nc2c(=O)n1Cc1ccnc(C)c1.Cl | 22 |  | 41000 |  | 1.8 |  |  |
| COC(=O)c1c(-c2cc(OC)c(OC)c(OC)c2)c2ccnc(N3CCN(C)CC3)c2c(=O)n1Cc1ccnc(C)c1 | 1400 |  | > 100000 |  | 94 |  |  |
| COC(=O)c1c(-c2cc(OC)c(OC)c(OC)c2)c2ccc(OCc3ccccn3)nc2c(=O)n1Cc1ccncc1.Cl | 11 |  | 45000 |  | 0.38 |  |  |
| COC(=O)c1c(-c2cc(OC)c(OC)c(OC)c2)c2ccc(OCCc3ccccn3)nc2c(=O)n1Cc1ccnc(C)c1 |  |  |  |  | 1.2 |  |  |
| CCCc1nn(C)c2c(=O)[nH]c(-c3cc(S(=O)(=O)N4CCN(C)CC4)ccc3OCC)nc12 |  | 43000 |  |  |  |  |  |
| COC(=O)c1c(-c2cc(OC)c(OC)c(OC)c2)c2ccc(OCc3ncccn3)nc2c(=O)n1Cc1ccnc(C)c1.Cl | 42 | 25000 | > 100000 | 37 | 1.9 | 19000 | > 100000 |
| COC(=O)c1c(-c2cc(OC)c(OC)c(OC)c2)c2ccnc(OCCc3ccccn3)c2c(=O)n1Cc1ccnc(C)c1.Cl | 72 | > 100000 | 20000 | 22 | 0.52 | 50000 | > 100000 |
| COC(=O)c1c(-c2cc(OC)c(OC)c(OC)c2)c2ccnc(OCc3ncccn3)c2c(=O)n1Cc1ccnc(C)c1.Cl | 56 | > 100000 | > 100000 | 5 | 0.23 | 67000 | > 100000 |
| COC(=O)c1c(-c2cc(OC)c(OC)c(OC)c2)c2ccc(OCc3ccccn3)nc2c(=O)n1Cc1ccnc(C)c1.Cl | 8.6 | 40000 | 33000 | 53 | 0.22 | 30000 | > 100000 |
| COC(=O)c1c(-c2cc(OC)c(OC)c(OC)c2)c2ccc(OCc3ccccn3)nc2c(=O)n1-c1ccc(N)cc1.Cl | 22 |  | 40000 |  | 0.51 |  |  |
| COC(=O)c1c(-c2cc(OC)c(OC)c(OC)c2)c2ccc(OCc3ccccn3)nc2c(=O)n1Cc1cccnc1.Cl | 38 |  | 12000 |  | 2.3 |  |  |
